# Measurements as given in ChEMBL document CHEMBL1781932 (J Med Chem, 2011).
# Legend:
# Escherichia coli [1] = experiment: Antimicrobial activity against tetracycline-resistant Escherichia coli isolate 155 harboring tetA gene by CLSI dilution method; format: functional
# [2] = Apparent volume of distribution in Sprague-Dawley rat at 1 mg/kg, iv administered as single dose measured after 24 to 48 hrs; conditions: in vivo
# Staphylococcus aureus [3] = experiment: Antimicrobial activity against tetracycline-susceptible Staphylococcus aureus Smith isolate 100 infected in iv dosed mouse systemic infection model assessed as survival of mouse administered 60 mins post infection measured up to 48 hrs; format: functional; conditions: Smith isolate 100, iv, read-out: PD50
# In short: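 Mouse septicemia model with S. aureus ATCC 13709 mixed with 5% mucin, given intraperitoneally at 2.1×10^6 cfu/mouse. Compound was dosed intravenously 60 min after infection at 0.3–30 mg/kg in sterile water, 6 mice/dose group, with untreated infection controls. Survival was followed over 48 h. PD50 was derived by Probit analysis with 95% CI.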
# Staphylococcus aureus [4] = experiment: Antimicrobial activity against tetracycline-susceptible Staphylococcus aureus isolate 101 by CLSI dilution method; format: functional
# [5] = Clearance in Sprague-Dawley rat at 1 mg/kg, iv administered as single dose measured after 24 to 48 hrs; format: ADME, organism-based; design: dose 1 mg/kg, route intravenous; conditions: in vivo
# In short: (§1)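 Sprague-Dawley rats (n = 3) were fasted overnight (minimum 12 h) and given a single dose, iv 1 mg/kg or oral 10 mg/kg, in sterile water. Samples were taken over 24–48 h. PK parameters came from noncompartmental analysis.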
# Enterococcus faecalis [6] = experiment: Antimicrobial activity against tetracycline-resistant Enterococcus faecalis isolate 159 harboring […] gene by CLSI dilution method; format: functional
# Enterococcus faecalis [7] = experiment: Antimicrobial activity against tetracycline-susceptible Enterococcus faecalis isolate 103 by CLSI dilution method; format: functional
# In short: (§2)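 Broth microdilution per CLSI in fresh cation-adjusted Mueller Hinton broth, kept at 4 °C before testing, with defibrinated horse blood added as appropriate. Strains were from ATCC. MIC in µg/mL. Runs were accepted when comparator antibiotics against ATCC quality-control strains fell within recommended ranges.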
# Escherichia coli [8] = experiment: Antimicrobial activity against tetracycline-susceptible Escherichia coli isolate 107 by CLSI dilution method; format: functional; in short: as §2
# Acinetobacter baumannii = experiment: Antimicrobial activity against tetracycline-susceptible Acinetobacter baumannii isolate 110 by CLSI dilution method; format: functional; in short: as §2
# Staphylococcus aureus [9] = experiment: Antimicrobial activity against tetracycline-resistant Staphylococcus aureus isolate 158 harboring tetK gene by CLSI dilution method; format: functional
# [10] = Cmax in Sprague-Dawley rat at 1 mg/kg, iv administered as single dose measured after 24 to 48 hrs; format: ADME, organism-based; design: dose 1 mg/kg, route intravenous; conditions: in vivo; in short: as §1
# Klebsiella pneumoniae [11] = experiment: Antimicrobial activity against tetracycline-resistant Klebsiella pneumoniae isolate 153 harboring tetA gene by CLSI dilution method; format: functional
# [12] = AUC (0 to infinity) in Sprague-Dawley rat at 1 mg/kg, iv administered as single dose measured after 24 to 48 hrs; format: ADME, organism-based; design: time infinity, dose 1 mg/kg, route intravenous; conditions: plasma; in short: as §1
# Enterobacter cloacae = experiment: Antimicrobial activity against tetracycline-susceptible Enterobacter cloacae isolate 108 by CLSI dilution method; format: functional; in short: as §2
# Rattus norvegicus = experiment: Oral bioavailability in Sprague-Dawley rat at 10 mg/kg administered as single dose; format: ADME, organism-based; conditions: in vivo; in short: as §1
# Streptococcus pneumoniae [13] = experiment: Antimicrobial activity against tetracycline-resistant Streptococcus pneumoniae isolate 160 harboring tetM gene by CLSI dilution method; format: functional
# Staphylococcus aureus [14] = experiment: Antimicrobial activity against methicillin-, tetracycline-resistant Staphylococcus aureus isolate 161 harboring tetM gene by CLSI dilution method; format: functional
# Klebsiella pneumoniae [15] = experiment: Antimicrobial activity against tetracycline-susceptible Klebsiella pneumoniae isolate 109 by CLSI dilution method; format: functional; in short: as §2
# Staphylococcus aureus [16] = experiment: Antimicrobial activity against tetracycline-susceptible Staphylococcus aureus Smith isolate 100 infected in po dosed mouse systemic infection model assessed as survival of mouse administered 60 mins post infection measured after 48 hrs; format: functional; conditions: Smith isolate 100, po, read-out: PD50
# In short: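 Mouse septicemia model with S. aureus ATCC 13709 in 5% mucin, inoculated intraperitoneally at 2.1×10^6 cfu/mouse. Oral gavage dosing began 60 min post-infection at 0.3–30 mg/kg in sterile water, 6 mice/dose group, with untreated infection controls. Survival was assessed over 48 h. PD50 was obtained by Probit analysis with 95% CI.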
# Pseudomonas aeruginosa = experiment: Antimicrobial activity against tetracycline-susceptible Pseudomonas aeruginosa isolate 111 by CLSI dilution method; format: functional; in short: as §2
# [17] = Elimination half life in Sprague-Dawley rat at 1 mg/kg, iv administered as single dose; format: ADME, organism-based; design: dose 1 mg/kg, route intravenous; conditions: in vivo, read-out: beta t1/2 (converted); in short: as §1
# Streptococcus pneumoniae [18] = experiment: Antimicrobial activity against tetracycline-susceptible Streptococcus pneumoniae isolate 106 by CLSI dilution method; format: functional; in short: as §2
# Staphylococcus aureus [19] = experiment: Antimicrobial activity against tetracycline-susceptible Staphylococcus aureus Smith isolate 100 by CLSI dilution method; format: functional
SMILES,MIC (Escherichia coli [1]),Vd [2],ED50 (Staphylococcus aureus [3]),MIC (Staphylococcus aureus [4]),clearance [5],MIC (Enterococcus faecalis [6]),MIC (Enterococcus faecalis [7]),MIC (Escherichia coli [8]),MIC (Acinetobacter baumannii),MIC (Staphylococcus aureus [9]),Cmax [10],MIC (Klebsiella pneumoniae [11]),AUC(0-inf) [12],MIC (Enterobacter cloacae),MIC (Streptococcus pneumoniae [13]),MIC (Staphylococcus aureus [14]),MIC (Klebsiella pneumoniae [15]),MIC (Pseudomonas aeruginosa),half-life [17],MIC (Streptococcus pneumoniae [18]),further results
CN(C)[C@@H]1C(O)=C(C(N)=O)C(=O)[C@@]2(O)C(O)=C3C(=O)c4c(cc5ccc(CN6CC(F)C6)cc5c4O)C[C@H]3C[C@@H]12,8 µg/mL,1.4 L/kg,0.36 mg/kg,0.5 µg/mL,4.82 mL/min/kg,2 µg/mL,0.5 µg/mL,2 µg/mL,1 µg/mL,0.5 µg/mL,814 ng/mL,16 µg/mL,3460 ng·h/mL,8 µg/mL,0.25 µg/mL,2 µg/mL,8 µg/mL,> 32 µg/mL,3.35 h,0.125 µg/mL,F (Rattus norvegicus): 18%; ED50 (Staphylococcus aureus [16]): 12.2 mg/kg
CN(C)[C@@H]1C(O)=C(C(N)=O)C(=O)[C@@]2(O)C(O)=C3C(=O)c4c(c(F)c5ccc(CNC(C)(C)C)cc5c4O)C[C@H]3C[C@@H]12,4 µg/mL,11.9 L/kg,0.35 mg/kg,0.5 µg/mL,17.7 mL/min/kg,1 µg/mL,0.0313 µg/mL,–,0.25 µg/mL,0.0156 µg/mL,278 ng/mL,4 µg/mL,975 ng·h/mL,–,0.0313 µg/mL,1 µg/mL,2 µg/mL,16 µg/mL,7.82 h,0.0156 µg/mL,MIC (Staphylococcus aureus [19]): 0.5 µg/mL; F (Rattus norvegicus): 1.2%
CN(C)[C@@H]1C(O)=C(C(N)=O)C(=O)[C@@]2(O)C(O)=C3C(=O)c4c(c(F)c5ccc(CN6CC(F)C6)cc5c4O)C[C@H]3C[C@@H]12,8 µg/mL,3.06 L/kg,–,0.5 µg/mL,16.1 mL/min/kg,1 µg/mL,0.25 µg/mL,4 µg/mL,1 µg/mL,0.25 µg/mL,358 ng/mL,8 µg/mL,1040 ng·h/mL,8 µg/mL,–,1 µg/mL,4 µg/mL,> 32 µg/mL,2.22 h,0.25 µg/mL,MIC (Staphylococcus aureus [19]): 1 µg/mL; F (Rattus norvegicus): 16.7%
COc1c2c(c(O)c3cc(CNC4CC4)ccc13)C(=O)C1=C(O)[C@]3(O)C(=O)C(C(N)=O)=C(O)[C@@H](N(C)C)[C@@H]3C[C@@H]1C2,8 µg/mL,8.4 L/kg,0.6 mg/kg,0.0625 µg/mL,45.4 mL/min/kg,2 µg/mL,0.0625 µg/mL,0.5 µg/mL,0.25 µg/mL,0.0313 µg/mL,124 ng/mL,8 µg/mL,385 ng·h/mL,4 µg/mL,0.125 µg/mL,2 µg/mL,2 µg/mL,16 µg/mL,2.17 h,0.0156 µg/mL,MIC (Staphylococcus aureus [19]): 0.25 µg/mL; F (Rattus norvegicus): 12.5%
COc1c2c(c(O)c3cc(CNCC(C)C)ccc13)C(=O)C1=C(O)[C@]3(O)C(=O)C(C(N)=O)=C(O)[C@@H](N(C)C)[C@@H]3C[C@@H]1C2,4 µg/mL,9.6 L/kg,< 0.3 mg/kg,–,20.5 mL/min/kg,2 µg/mL,0.0625 µg/mL,1 µg/mL,0.25 µg/mL,0.016 µg/mL,414 ng/mL,8 µg/mL,815 ng·h/mL,2 µg/mL,0.125 µg/mL,2 µg/mL,1 µg/mL,16 µg/mL,5.4 h,0.0156 µg/mL,MIC (Staphylococcus aureus [19]): 0.5 µg/mL; F (Rattus norvegicus): 2.7%
COc1c2c(c(O)c3cc(CN4CC(F)C4)ccc13)C(=O)C1=C(O)[C@]3(O)C(=O)C(C(N)=O)=C(O)[C@@H](N(C)C)[C@@H]3C[C@@H]1C2,8 µg/mL,5.06 L/kg,–,0.25 µg/mL,63.9 mL/min/kg,2 µg/mL,0.125 µg/mL,2 µg/mL,0.25 µg/mL,0.125 µg/mL,237 ng/mL,8 µg/mL,451 ng·h/mL,8 µg/mL,0.0313 µg/mL,1 µg/mL,4 µg/mL,32 µg/mL,1.5 h,0.0156 µg/mL,MIC (Staphylococcus aureus [19]): 1 µg/mL; F (Rattus norvegicus): 17.7%
CN(C)[C@@H]1C(O)=C(C(N)=O)C(=O)[C@@]2(O)C(O)=C3C(=O)c4c(c(F)c5ccc(CN6CCC6)cc5c4O)C[C@H]3C[C@@H]12,4 µg/mL,41.9 L/kg,0.3 mg/kg,0.25 µg/mL,52.4 mL/min/kg,2 µg/mL,0.25 µg/mL,1 µg/mL,0.5 µg/mL,0.25 µg/mL,73 ng/mL,4 µg/mL,354 ng·h/mL,2 µg/mL,0.125 µg/mL,1 µg/mL,2 µg/mL,32 µg/mL,8.01 h,0.0625 µg/mL,–
COc1c2c(c(O)c3cc(CN4CCC4)ccc13)C(=O)C1=C(O)[C@]3(O)C(=O)C(C(N)=O)=C(O)[C@@H](N(C)C)[C@@H]3C[C@@H]1C2,8 µg/mL,4.65 L/kg,0.36 mg/kg,0.0625 µg/mL,10.2 mL/min/kg,1 µg/mL,0.0625 µg/mL,0.25 µg/mL,1 µg/mL,0.0625 µg/mL,618 ng/mL,8 µg/mL,1650 ng·h/mL,1 µg/mL,0.0625 µg/mL,0.5 µg/mL,1 µg/mL,32 µg/mL,5.26 h,0.0156 µg/mL,MIC (Staphylococcus aureus [19]): 0.0625 µg/mL; ED50 (Staphylococcus aureus [16]): > 20 mg/kg
CC(C)CNCc1ccc2cc3c(c(O)c2c1)C(=O)C1=C(O)[C@]2(O)C(=O)C(C(N)=O)=C(O)[C@@H](N(C)C)[C@@H]2C[C@@H]1C3,4 µg/mL,3.16 L/kg,0.62 mg/kg,0.25 µg/mL,6.22 mL/min/kg,4 µg/mL,0.5 µg/mL,1 µg/mL,0.5 µg/mL,0.25 µg/mL,891 ng/mL,4 µg/mL,2680 ng·h/mL,2 µg/mL,0.25 µg/mL,4 µg/mL,4 µg/mL,32 µg/mL,5.87 h,0.0156 µg/mL,MIC (Staphylococcus aureus [19]): 1 µg/mL; F (Rattus norvegicus): 1.9%
COCCNCc1ccc2cc3c(c(O)c2c1)C(=O)C1=C(O)[C@]2(O)C(=O)C(C(N)=O)=C(O)[C@@H](N(C)C)[C@@H]2C[C@@H]1C3,8 µg/mL,3.78 L/kg,0.43 mg/kg,0.25 µg/mL,8.43 mL/min/kg,8 µg/mL,0.5 µg/mL,1 µg/mL,1 µg/mL,0.5 µg/mL,633 ng/mL,8 µg/mL,1980 ng·h/mL,2 µg/mL,0.5 µg/mL,4 µg/mL,4 µg/mL,32 µg/mL,5.19 h,0.0156 µg/mL,MIC (Staphylococcus aureus [19]): 1 µg/mL; F (Rattus norvegicus): 2.8%
CN(C)[C@@H]1C(O)=C(C(N)=O)C(=O)[C@@]2(O)C(O)=C3C(=O)c4c(O)cccc4[C@@](C)(O)[C@H]3C[C@@H]12 [TETRACYCLINE],–,–,0.35 mg/kg,–,–,–,–,–,–,–,583 ng/mL,–,–,–,–,–,–,–,–,–,MIC (Staphylococcus aureus [19]): 0.25 µg/mL; ED50 (Staphylococcus aureus [16]): 8.1 mg/kg
CN(C)c1cc(NC(=O)CNC(C)(C)C)c(O)c2c1C[C@H]1C[C@H]3[C@H](N(C)C)C(O)=C(C(N)=O)C(=O)[C@@]3(O)C(O)=C1C2=O [TIGECYCLINE],0.5 µg/mL,–,0.35 mg/kg,0.0625 µg/mL,–,0.0625 µg/mL,0.0313 µg/mL,0.0313 µg/mL,0.25 µg/mL,0.0625 µg/mL,428 ng/mL,1 µg/mL,1050 ng·h/mL,0.25 µg/mL,0.0156 µg/mL,0.125 µg/mL,0.125 µg/mL,8 µg/mL,4.6 h,0.0156 µg/mL,MIC (Staphylococcus aureus [19]): 0.0625 µg/mL
